The labels stand for the following.
B1: tRNA (parent)
chain: GUUCCGUUGGCGUAAUGGUAACGCGUCUCCCUCCUAAGGAGAAGACUGCGGGUUCGAGUCCCGUACGGAACG

Our source for the yeast fitness values is the RNAGym collection of RNA variant scans (doi:10.1126/science.aae0568).

Variants at the floor of the assay were thinned out.

The variants in the data set derive from B1. The experiment in a line: yeast fitness relative to wild type (ratio to wild type); higher = fitter; tRNA-Arg(CCU), competitive growth, 37 C, YPD. An outline of the steps: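 Amplicons of the tRNA-Arg(CCU) gene were sequenced, 100-nucleotide paired-end, from the start population and from each end population of a pooled yeast competition. The competition, in six parallel replicates, lasted 24 hours in YPD at 37°C. Fitness relative to wild type was calculated from changes in genotype frequencies. Genotypes had to have ≥ 100 starting reads, and estimates < 0.5 were set to 0.5.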
With U8C A14U A42C G52A G56C, the yeast fitness is at most 0.5.
The same measure for C22G C29U A37U: 0.589; for C27A C30U G44C: at most 0.5.
On to G10A U13C A40C, for which the yeast fitness is at most 0.5.
With U59A C62A, the yeast fitness amounted to 0.657.
Turning to C31U A43U G48A A57U G67C, the yeast fitness was at most 0.5.
In the case of C30A G39C A57G it was at most 0.5; in that of A14G A20C C31U C46G, at most 0.5.
Turning to U2A C31A A69U, the yeast fitness came to 0.604.
The same measure for A20G G50C U54G: at most 0.5.
The same measure for A36G A40C: 0.961; for C29U A37C C49U C55G G68C: at most 0.5.
With C29G A45G A69C A70C, the yeast fitness is at most 0.5.
Consider C5G A20G A36C, for which the yeast fitness worked out at 0.52.
In the case of U3C C27U A69U, the yeast fitness was 0.806.
With U8C C27U G51A A57U, the yeast fitness stood at 0.541.
In the case of A42G C46U G52C C61A, the yeast fitness is at most 0.5.
For the variant U2G C27U C55U, the yeast fitness was at most 0.5.
The same measure for C22A C29A C61U: at most 0.5; for C31U A40G C61G: at most 0.5; for C29G A43G U47A: at most 0.5.
The same measure for U32A A43G U53A: at most 0.5; for A45C C49A: 0.603; for A21U G52A: 0.566.
In the case of C5G U7C it was 0.787.
As for G9C A21C, the yeast fitness stood at 0.652.
As to G10A G41A C60G A65G, the yeast fitness was determined as 0.529.
For C29A C61G A70U, the yeast fitness was at most 0.5.
The same measure for C4G A65C: 0.733.
Take U26C A37G: the yeast fitness is 0.634.
On to C27G C30A U47C, for which the yeast fitness was 0.535.
Take G10C A15U C27A C49G U64A: the yeast fitness was at most 0.5.
In the case of A15U G67A A69U it was 0.558.
Turning to A14U C24A C55G, the yeast fitness is at most 0.5.
Regarding A14G C46G C62U, the yeast fitness is 0.725.
In the case of A15G U26C G44A G50C A70G it was at most 0.5.
Regarding G12A C24A A36U C61U G67U, the yeast fitness stood at 0.69.
Turning to C4G C27U C49U, the yeast fitness is at most 0.5.
Take G18C C22G G39A: the yeast fitness was at most 0.5.
As for U16A C30U A40C G48C G67C, the yeast fitness is at most 0.5.
Turning to A45C U47A, the yeast fitness worked out at 0.934.
Turning to G10A C24U A36C, the yeast fitness is at most 0.5.
In the case of A20U A36G C55U it was 0.573; in that of C24U G25A C30U G50A G68C, at most 0.5; in that of C33U G38A, 0.866.
C11U A45U A65C: the yeast fitness worked out at 0.733.
With U2G C27G C33U G56A, the yeast fitness was at most 0.5.
For the variant C22G U54A C55U, the yeast fitness was at most 0.5.
With U13A C60G G67A, the yeast fitness is at most 0.5.
As for G38C G41C A70C, the yeast fitness is 0.553.
In the case of U13G C22U C31A C62U A65C it was at most 0.5; in that of U2G C46G C49U, 0.669; in that of C24U U35C G38C, 0.677.
In the case of A20U A57U A65C A70G, the yeast fitness was at most 0.5.
In the case of A14U U16A C27G A40U C49G A65U, the yeast fitness is at most 0.5.
Regarding A45U C49G A70C, the yeast fitness came to 0.65.
Consider C46G C60U G68C, for which the yeast fitness was at most 0.5.
Regarding G12C G39A A42C, the yeast fitness was at most 0.5.
On to U8A C29U G51C A57G, for which the yeast fitness is at most 0.5.
For the variant G25C C61U C66U, the yeast fitness worked out at 0.652.
As to C22G C31U U59G, the yeast fitness was determined as 0.539.
The same measure for A20G A40G A42G C55U: at most 0.5; for G12C U35A: 0.774; for G48C U54A: 0.679.
The same measure for U3G A15G C24G G50A C55U C61U A65U: at most 0.5.
For the variant G56C C62A, the yeast fitness was found to be 0.563.
The same measure for G6A A57U A65C A70C: 0.534.
As for U2A G48A C60U A69U, the yeast fitness is at most 0.5.
In the case of U3C C11A C27G C33A C46A, the yeast fitness stood at 0.541.
Take C34A A42U A43C: the yeast fitness was 0.629.
In the case of U8C C24G G67U it was at most 0.5; in that of C11A U35G C46A C49U C60U, at most 0.5; in that of C4U G18C G38A A40C, 0.545.
On to U7G A15C U16A C33G A69C, for which the yeast fitness is at most 0.5.
C5A C22G C49U A57C: the yeast fitness was 0.779.
Take C31U U47A C61U A70C: the yeast fitness is at most 0.5.
As to U16G C22G G67C, the yeast fitness came out at 0.709.
As for G6A A21U C33U A57U U59C, the yeast fitness is at most 0.5.
For C5U A20U A45U, the yeast fitness was found to be 0.582.
Turning to C4U A21G G52A G63A, the yeast fitness is at most 0.5.
For A21G A42C C61U, the yeast fitness is 0.659.
In the case of C4G U8G C27G G48C, the yeast fitness was at most 0.5.
With G10A G17A G39C A45C C49G, the yeast fitness was at most 0.5.
For the variant G17A G67U, the yeast fitness was found to be 0.808.
The same measure for C11G G41A A70G: at most 0.5; for U7G G68A: 0.821; for C29U G41C C62U: 0.552.
For C5G U13G C27U G41A, the yeast fitness amounted to 0.541.
In the case of U7C C33U A65U it was at most 0.5.
Turning to U16C G41C C46A, the yeast fitness came out at 0.721.
In the case of G6A C22U U35C C55A C66U it was at most 0.5; in that of C34U U35C A40G U47C, at most 0.5.
As for A20G C24A C27A, the yeast fitness was found to be 0.52.
On to G18C C24U, for which the yeast fitness came out at 0.641.
With U7A A14G C31U A43C C46U G63C C66U, the yeast fitness was at most 0.5.
Take C11G C29A A43C U64C: the yeast fitness is at most 0.5.
The same measure for A42C C55U C62U: 0.509.
For A14C C24A A40G C49A C61G, the yeast fitness is at most 0.5.
As for G25C U53C G58A, the yeast fitness is 0.605.
As for U32C G44A, the yeast fitness is 1.03.
With C5U G25C, the yeast fitness stood at 0.997.
Turning to C5U A15G A20C U26C G41C G67C, the yeast fitness turned out to be 0.593.
For C5G G10C G68U, the yeast fitness was at most 0.5.
As for G10A A36C A45C, the yeast fitness worked out at 0.634.
In the case of A20G C24A, the yeast fitness stood at 0.56.
Take U13G A20U U59A: the yeast fitness was at most 0.5.
In the case of U7C C29G G67C, the yeast fitness was determined as 0.651.
For U16A A20C C29G G63A G68C, the yeast fitness was at most 0.5.
C5U A40C C46A: the yeast fitness was 0.794.
In the case of C5G C46G C49U it was 0.646; in that of A37C G38A G63A, 0.549.
Regarding A20U A57C, the yeast fitness amounted to 0.644.
Regarding C27A U54A A65U C66U, the yeast fitness is at most 0.5.
In the case of U13C A45C G50U A57G it was at most 0.5.
With C4U A45C C55U G68C, the yeast fitness was at most 0.5.
For U3A C31U A36C, the yeast fitness is 0.571.
U13A G67U: the yeast fitness amounted to 0.727.
A20C A57U: the yeast fitness stood at 0.81.
As for C29A A40G C55U, the yeast fitness was at most 0.5.
For the variant U26C A36C U64A A70C, the yeast fitness is at most 0.5.
As for G23C C24G, the yeast fitness amounted to 0.783.
As for U13A A20G A36C G41C C61U, the yeast fitness turned out to be 0.62.
Regarding C61U U64G, the yeast fitness worked out at 0.674.
On to U13C C49G U53C A57C, for which the yeast fitness was at most 0.5.
In the case of C24U A43U C66U it was 0.801; in that of C5U A37G A43C C46U C62U, at most 0.5.
As for G23C U47C, the yeast fitness worked out at 0.681.
In the case of C22G C30A G51A it was at most 0.5; in that of G38C C46U A69U A70G, at most 0.5.
For A40U C49G G56C A69C, the yeast fitness is at most 0.5.
Turning to G6A A14U G48A, the yeast fitness came out at 0.547.
Regarding U3G U7G C22U C60G, the yeast fitness was at most 0.5.
Consider U19C C24G C33A, for which the yeast fitness was at most 0.5.
The same measure for U2G A14U A20G C33G A70C: at most 0.5.
In the case of U3C U7A G9C G17C G48A A69U, the yeast fitness is at most 0.5.
As for G6A C33G A43U, the yeast fitness was determined as 0.574.
Consider U3C G10A, for which the yeast fitness came out at 0.718.
Regarding A36G C61U, the yeast fitness came out at 0.891.
In the case of C30U G41C A70U, the yeast fitness was determined as 0.567.
In the case of A15C A37C A42U it was at most 0.5.
Regarding U3G U64G, the yeast fitness worked out at 0.716.
Consider U13A U32A C62U G63A, for which the yeast fitness was at most 0.5.
G12C A36C A40U C66U A69U: the yeast fitness was at most 0.5.
C22U G23A C46U: the yeast fitness was at most 0.5.
With U2G U19A A69U, the yeast fitness came out at 0.551.
For U3A C4U G44C, the yeast fitness came to 0.638.
In the case of U2A U16G G50C C55U C60G A69G, the yeast fitness is at most 0.5.
On to U3C C5A G18C A45C G56C C60U G68U, for which the yeast fitness was at most 0.5.
As to C22G C30A U47A, the yeast fitness is at most 0.5.
The same measure for C24G U59C: 0.65; for C33U A57U: 0.546.
Consider C4A G23A C31G A40C, for which the yeast fitness was determined as 0.52.
In the case of A57U C62U, the yeast fitness was determined as 0.617.
Take A20U C27G C29U C62G: the yeast fitness was at most 0.5.
Take C24G G25A A36C G67U: the yeast fitness is at most 0.5.
Regarding U2C A20C A65U, the yeast fitness stood at 0.641.
Turning to C4A C5U G39C A42C G52C C62U, the yeast fitness is at most 0.5.
As for C4G U8C A21G, the yeast fitness is 0.605.
The same measure for C27U U28A A40U: 0.671.
The same measure for U8C U16C U59A: at most 0.5.
The same measure for C24G U26G C34A A36C: at most 0.5.
For the variant G12C A45U, the yeast fitness was found to be 0.978.
For the variant G6A G17C C31A A36U C55G G63A, the yeast fitness is at most 0.5.
A57G C66A: the yeast fitness was determined as 0.652.
As to C29G A36G A40U, the yeast fitness was at most 0.5.
Turning to C4U C22U C66U, the yeast fitness turned out to be 0.624.
On to C27U G48A U59A, for which the yeast fitness was 0.684.
